Reference: ChEMBL document CHEMBL1154578, “Aminosterols from the dogfish shark Squalus acanthias” (2000)
Converted amounts (≈) assume the structure as drawn.

Assays:
Type in all cases: functional
Escherichia coli = experiment: Antimicrobial activity against Escherichia coli ATCC 25922
Summary of the method: (§1)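 Broth microdilution MIC: log-phase microbes at (0.9-1.1) × 10⁵ cfu/mL in 0.5× trypticase soy broth, exposed to increasing amounts of aminosterol in microtiter plates, incubated at 37 °C for 18-24 h. Aminosterol starting solutions at 2 mg/mL in 250 mM sodium acetate, pH 6.6.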

Pseudomonas aeruginosa = experiment: Antimicrobial activity against Pseudomonas aeruginosa ATCC 27853; summary of the method: as §1
Candida albicans = experiment: Antimicrobial activity against Candida albicans ATCC 90028; summary of the method: as §1
Staphylococcus aureus = experiment: Antimicrobial activity against Staphylococcus aureus ATCC 29218; conditions: ATCC 29213, in the assay text read “ATCC 29213” for “ATCC 29218”; summary of the method: as §1

| Structure (SMILES) | MIC (Escherichia coli) [µg/mL] | MIC (Pseudomonas aeruginosa) [µg/mL] | MIC (Candida albicans) [µg/mL] | MIC (Staphylococcus aureus) [µg/mL] |
| --- | --- | --- | --- | --- |
| CC(COS(=O)(=O)O)[C@H](O)CC[C@@H](C)[C@H]1CC[C@H]2[C@@H]3[C@H](O)C[C@H]4C[C@@H](NCCCNCCCCN)CC[C@]4(C)[C@H]3CC[C@]12C (some centres not stated) | 128 (≈ 199 µM) | 32 (≈ 49.7 µM) | 16 (≈ 24.8 µM) | 4 (≈ 6.21 µM) |
| CC(C)[C@](CO)(CC[C@@H](C)[C@H]1CC[C@H]2[C@@H]3[C@H](O)C[C@H]4C[C@@H](NCCCNCCCCN)CC[C@]4(C)[C@H]3CC[C@]12C)OS(=O)(=O)O | 8 (≈ 12.2 µM) | 16 (≈ 24.3 µM) | 32 (≈ 48.6 µM) | 2 (≈ 3.04 µM) |
| C=C(C)C(=O)CC[C@@H](C)[C@H]1CC[C@H]2[C@@H]3[C@H](O)C[C@H]4C[C@@H](NCCCNCCCCN)CC[C@]4(C)[C@H]3CC[C@]12C | 16 (≈ 29.4 µM) | 16 (≈ 29.4 µM) | 2 (≈ 3.68 µM) | 2 (≈ 3.68 µM) |
| CC(COS(=O)(=O)O)C(=O)CC[C@@H](C)[C@H]1CC[C@H]2[C@@H]3[C@H](O)C[C@H]4C[C@@H](NCCCNCCCCN)CC[C@]4(C)[C@H]3CC[C@]12C (some centres not stated) | 128 (≈ 199 µM) | 128 (≈ 199 µM) | 32 (≈ 49.8 µM) | 8 (≈ 12.5 µM) |
| CC(CSCC(N)C(=O)O)C(=O)CC[C@@H](C)[C@H]1CC[C@H]2[C@@H]3[C@H](O)C[C@H]4C[C@@H](NCCCNCCCCN)CC[C@]4(C)[C@H]3CC[C@]12C (some centres not stated) | 256 (≈ 385 µM) | 256 (≈ 385 µM) | 128 (≈ 192 µM) | 8 (≈ 12 µM) |

The remaining lines, values ahead:

| MIC (Escherichia coli) [µg/mL] | MIC (Pseudomonas aeruginosa) [µg/mL] | MIC (Candida albicans) [µg/mL] | MIC (Staphylococcus aureus) [µg/mL] | Structure (SMILES) |
| --- | --- | --- | --- | --- |
| 1 (≈ 1.46 µM) | 4 (≈ 5.84 µM) | 4 (≈ 5.84 µM) | 1 (≈ 1.46 µM) | CC(C)[C@@H](CC[C@@H](C)[C@H]1CC[C@H]2[C@@H]3[C@H](O)C[C@H]4C[C@@H](NCCCNCCCCNCCCN)CC[C@]4(C)[C@H]3CC[C@]12C)OS(=O)(=O)O [TRODUSQUEMINE] |
| 4 (≈ 6.37 µM) | 16 (≈ 25.5 µM) | 16 (≈ 25.5 µM) | 1 (≈ 1.59 µM) | CC(C)[C@@H](CC[C@@H](C)[C@H]1CC[C@H]2[C@@H]3[C@H](O)C[C@H]4C[C@@H](NCCCNCCCCN)CC[C@]4(C)[C@H]3CC[C@]12C)OS(=O)(=O)O [SQUALAMINE] |
| 16 (≈ 24.8 µM) | 16 (≈ 24.8 µM) | 32 (≈ 49.7 µM) | 8 (≈ 12.4 µM) | CC(C)[C@@H](CC[C@@H](C)[C@H]1CC[C@H]2[C@@H]3[C@H](O)C[C@H]4C[C@@H](NCCCNCCCCN)CC[C@]4(C)[C@H]3C[C@H](O)[C@]12C)OS(=O)(=O)O |
